The subject of data set [1] is artificial CM-like emulsion (Intralipid). Nature of the data set: CM association assay with artificial CM-like emulsion. It is filed as in vitro ADME. The note with it: 1.75 μM, TG 1 mg/mL, 37°C, 1 hour, n = 22. The method in brief: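 Intralipid 20% was diluted in PBS to 1 mg/mL triglyceride. A 2 mL volume was spiked from a 1 mg/mL propylene glycol–ethanol (99:1) stock to give 1.75 μM final. It was stirred at 170 rpm, 37°C, for 1 h. The emulsion was then re-isolated by density gradient ultracentrifugation and drug content measured by HPLC-UV.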

In a further data set the test system is human plasma-derived CM. Description: CM association assay with human plasma-derived CM. It counts as in vitro ADME. To be noted: 1.75 μM, TG 1 mg/mL, 37°C, 1 hour, n = 9. The method in brief: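 Chylomicrons came from volunteers on no medicines in the prior week, 3–4 h after a high-fat meal. Blood in K2-EDTA was centrifuged (1,160 g, 15°C, 10 min), then the plasma was ultracentrifuged (268,350 g, 15°C, 35 min). The top CM layer was diluted in PBS to 1 mg/mL TG (enzymatic kit) and held at 4°C ≤24 h. It was spiked to 1.75 μM final, stirred 1 h at 37°C and re-isolated.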

Data set [2] in a line: Pharmacokinetic study in rats. It counts as in vivo. The note with it: male, Sprague Dawley, rat, plasma. The method in brief: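 Male Sprague Dawley rats (275–300 g) had jugular vein cannulas placed under isoflurane, recovered 2 nights and were fasted up to 16 h. IV bolus was given in propylene glycol–water–ethanol (70:20:10). Oral gavage used the same vehicle or sesame oil. Plasma was sampled to 24 h and assayed by HPLC-UV (263 nm, internal standard, 5–15000 ng/mL). Non-compartmental analysis; n = 5 IV, 3 or 6 oral.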

Data set [3] is described as follows: Biodistribution study to mesenteric lymph and MLNs in rats. It counts as in vivo. To be noted: rat, oral 5 mg/kg; for levels in MLNs compared to plasma: tmax-1h and tmax.
The conditions of data set [4]: rats, lipid-free formulation; cited from earlier work.

For orientation: Vd means a proportionality between amount in the body and measured concentration, not a real space. A low value points to confinement near the circulation. Usually clearance stands for a measure of how efficiently the substance is removed, as volume per time. Read a high clearance as efficient removal. One may read the Tmax as the time from dosing to the highest level. On to `CCC[C@@]1(CCc2ccccc2)CC(O)=C([C@H](CC)c2cccc(NS(=O)(=O)c3ccc(C(F)(F)F)cn3)c2)C(=O)O1` [TPV, tipranavir], for which the “association with artificial CM-like emulsion (Intralipid)” value in data set [1] was 31.6%. Besides, the “association with natural human plasma-derived CM” value with human plasma-derived CM is reported as 66.7%. In data set [2] (iv, 1 mg/kg), this molecule showed a C0 of 17.6 µg/mL, a Vd of 0.903 ± 0.204 L/kg and a clearance of 0.273 L/h/kg. For the same molecule, the Tmax in data set [2] (po, 5 mg/kg) was found to be 3 h. For the same molecule, the “concentration in mesenteric lymph fluid compared to plasma” value in data set [3] (LCT-based formulation, tmax-1h (2 h) and tmax (3 h)) is recorded as “three-fold higher”. In addition, the “levels in MLNs compared to plasma” value in data set [3] (LCT-based formulation) is “comparable”. The “levels in MLNs compared to plasma” value in data set [3] (lipid-free formulation) is recorded as “comparable”. In data set [4], the oral bioavailability is listed as 30%.

The values above are taken from publication PMC11244656 (International journal of pharmaceutics, 2021).
